Experimental data as given in BindingDB's records for doi:10.1016/j.bmc.2008.06.044 (University of Montreal, 2008).

Legend:
[1] = Inhibition of recombinant galectin 3 in human O type red blood cells by hemagglutinination assay
[2] = Inhibition of recombinant galectin 1 in human O type red blood cells by hemagglutinination assay
Galectin-3 = Galectin-3 (Homo sapiens, UniProt P17931); assay: Inhibition of recombinant galectin 3 in human O type red blood cells by hemagglutinination assay
Procedure, shortened: (§1)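 Human type O erythrocytes were fixed with 3% glutaraldehyde in PBS containing 0.0025% NaN3, then used at 0.0025% final. Galectin at 1 µM was incubated with the RBCs, with or without a range of inhibitor concentrations, at 37 °C for 30 min. RBC aggregation was then scored, in triplicate.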

Galectin-1 = Galectin-1 (Homo sapiens, UniProt P09382); assay: Inhibition of recombinant galectin 1 in human O type red blood cells by hemagglutinination assay
Procedure, shortened: as §1

Sequence of Galectin-1 (P09382 whole entry): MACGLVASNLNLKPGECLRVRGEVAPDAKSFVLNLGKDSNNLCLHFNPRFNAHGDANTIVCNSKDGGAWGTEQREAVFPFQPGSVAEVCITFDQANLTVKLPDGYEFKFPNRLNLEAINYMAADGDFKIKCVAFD
Sequence of Galectin-3 (P17931 whole entry): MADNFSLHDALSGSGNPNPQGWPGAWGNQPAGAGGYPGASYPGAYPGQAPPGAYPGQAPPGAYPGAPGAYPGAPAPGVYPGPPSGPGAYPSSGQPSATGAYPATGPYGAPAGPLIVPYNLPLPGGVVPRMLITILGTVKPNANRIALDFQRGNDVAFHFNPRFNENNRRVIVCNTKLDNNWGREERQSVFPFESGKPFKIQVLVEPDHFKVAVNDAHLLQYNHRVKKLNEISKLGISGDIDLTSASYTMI

For `CC(=O)C[C@@H]1O[C@H](CO)[C@H](O)[C@H](O)[C@H]1O` [1-((2S,3R,4R,5R,6R)-3,4,5-trihydroxy-6-(hydroxymethyl)-tetrahydro-2H-pyran-2-yl)propan-2-one], the IC50 [1] was 5 mM and the IC50 [2] was > 5 mM.

With `C=C(C[C@@H]1O[C@H](CO)[C@H](O)[C@H](O)[C@H]1O)c1cccc([N+](=O)[O-])c1` [(2R,3R,4R,5R,6S)-2-(hydroxymethyl)-6-(2-(3-nitrophenyl)allyl)-tetrahydro-2H-pyran-3,4,5-triol] the IC50 [1] was > 5 mM and the IC50 [2] was 5 mM.

In the case of `C=C(C[C@@H]1O[C@H](CO)[C@H](O)[C@H](O)[C@H]1O)c1ccc(OC)cc1` [(2R,3R,4R,5R,6S)-2-(hydroxymethyl)-6-(2-(4-methoxyphenyl)allyl)-tetrahydro-2H-pyran-3,4,5-triol], the IC50 [1] is reported as 5 mM and the IC50 [2] is reported as > 5 mM.

In the case of `C/C=C/[C@@H]1O[C@H](CO)[C@H](O)[C@H](O)[C@H]1O` [(2R,3R,4R,5R,6S,E)-2-(hydroxymethyl)-6-(prop-1-enyl)-tetrahydro-2H-pyran-3,4,5-triol], the IC50 [1] is reported as > 5 mM and the IC50 [2] is reported as > 5 mM.

In the case of `OC[C@@H]1O[C@H](n2cc(CS[C@@H]3O[C@H](CO)[C@H](O)[C@H](O)[C@H]3O)nn2)[C@@H](O)[C@H](O)[C@@H]1O` [(2R,3R,4S,5R,6S)-2-(hydroxymethyl)-6-((1-((2S,3S,4R,5S,6S)-3,4,5-trihydroxy-6-(hydroxymethyl)-tetrahydro-2H-pyran-2-yl)-1H-1,2,3-triazol-4-yl)methylthio)-tetrahydro-2H-pyran-3,4,5-triol], the IC50 [1] is reported as 2.5 mM and the IC50 [2] is reported as > 5 mM.

For `C#CCS[C@@H]1O[C@H](CO)[C@H](O)[C@H](O)[C@H]1O` [(2R,3R,4S,5R,6S)-2-(hydroxymethyl)-6-(prop-2-ynylthio)-tetrahydro-2H-pyran-3,4,5-triol], the IC50 [1] was 2.5 mM and the IC50 [2] was > 5 mM.

With `OC[C@@H]1O[C@H](SCC#Cc2ccc(C#CCS[C@@H]3O[C@H](CO)[C@H](O)[C@H](O)[C@H]3O)cc2)[C@@H](O)[C@H](O)[C@@H]1O` [(2R,3S,4S,5R,6S)-2-(hydroxymethyl)-6-(3-(4-(3-((2R,3S,4R,5S,6S)-3,4,5-trihydroxy-6-(hydroxymethyl)-tetrahydro-2H-pyran-2-ylthio)prop-1-ynyl)phenyl)prop-2-ynylthio)-tetrahydro-2H-pyran-3,4,5-triol] the IC50 [1] was > 5 mM and the IC50 [2] was 2.5 mM.

In the case of `OC[C@H]1O[C@@H](C/C=C/c2cccc(/C=C/C[C@@H]3O[C@H](CO)[C@H](O)[C@H](O)[C@H]3O)c2)[C@H](O)[C@@H](O)[C@H]1O` [(2S,3R,4R,5R,6R)-2-((12S,14R,15R,16R,17R,E)-3-((E)-3-((2S,3R,4R,5R,6R)-3,4,5-trihydroxy-6-(hydroxymethyl)-tetrahydro-2H-pyran-2-yl)prop-1-enyl)cinnamyl)-6-(hydroxymethyl)-tetrahydro-2H-pyran-3,4,5-triol], the IC50 [1] is reported as > 5 mM and the IC50 [2] is reported as 5 mM.

For `OC[C@H]1O[C@@H](C/C=C/c2ccccc2)[C@H](O)[C@@H](O)[C@H]1O` [(2S,3R,4R,5R,6R)-2-cinnamyl-6-(hydroxymethyl)-tetrahydro-2H-pyran-3,4,5-triol], the IC50 [1] was > 5 mM and the IC50 [2] was > 5 mM.

Molecule `OC[C@@H]1O[C@H](O[C@@H]2[C@@H](O)[C@H](O)[C@@H](n3cc(CS[C@@H]4O[C@H](CO)[C@H](O)[C@H](O)[C@H]4O)nn3)O[C@H]2CO)[C@@H](O)[C@H](O)[C@@H]1O` [(2S,3R,4S,5R,6R)-2-((1-((2S,3S,4S,5R,6S)-3,4-dihydroxy-6-(hydroxymethyl)-5-((2R,3S,4R,5S,6S)-3,4,5-trihydroxy-6-(hydroxymethyl)-tetrahydro-2H-pyran-2-yloxy)-tetrahydro-2H-pyran-2-yl)-1H-1,2,3-triazol-4-yl)methylthio)-6-(hydroxymethyl)-tetrahydro-2H-pyran-3,4,5-triol] has an IC50 [1] of 0.6 mM and an IC50 [2] of 0.3 mM.

For `OC[C@@H]1O[C@H](n2cc(CS[C@@H]3O[C@H](CO)[C@@H](O[C@@H]4O[C@H](CO)[C@H](O)[C@H](O)[C@H]4O)[C@H](O)[C@H]3O)nn2)[C@@H](O)[C@H](O)[C@@H]1O` [(2S,3R,4S,5R,6R)-2-((2R,3S,4R,5R,6S)-4,5-dihydroxy-2-(hydroxymethyl)-6-((1-((2S,3S,4R,5S,6S)-3,4,5-trihydroxy-6-(hydroxymethyl)-tetrahydro-2H-pyran-2-yl)-1H-1,2,3-triazol-4-yl)methylthio)-tetrahydro-2H-pyran-3-yloxy)-6-(hydroxymethyl)-tetrahydro-2H-pyran-3,4,5-triol], the IC50 [1] was 0.3 mM and the IC50 [2] was 0.6 mM.

`C#CCS[C@@H]1O[C@H](CO)[C@@H](O[C@@H]2O[C@H](CO)[C@H](O)[C@H](O)[C@H]2O)[C@H](O)[C@H]1O` [(2S,3R,4S,5R,6R)-2-((2R,3S,4R,5R,6S)-4,5-dihydroxy-2-(hydroxymethyl)-6-(prop-2-ynylthio)-tetrahydro-2H-pyran-3-yloxy)-6-(hydroxymethyl)-tetrahydro-2H-pyran-3,4,5-triol] showed an IC50 [1] of 0.3 mM and an IC50 [2] of 0.6 mM.

Molecule `OC[C@@H]1O[C@H](O[C@@H]2[C@@H](O)[C@H](O)[C@@H](SCC#CC#CCS[C@@H]3O[C@H](CO)[C@@H](O[C@@H]4O[C@H](CO)[C@H](O)[C@H](O)[C@H]4O)[C@H](O)[C@H]3O)O[C@H]2CO)[C@@H](O)[C@H](O)[C@@H]1O` [(2S,3R,4S,5R,6R)-2-((2R,3S,4R,5R,6S)-6-(6-((2R,3S,4S,5R,6S)-3,4-dihydroxy-6-(hydroxymethyl)-5-((2R,3S,4R,5S,6S)-3,4,5-trihydroxy-6-(hydroxymethyl)-tetrahydro-2H-pyran-2-yloxy)-tetrahydro-2H-pyran-2-ylthio)hexa-2,4-diynylthio)-4,5-dihydroxy-2-(hydroxymethyl)-tetrahydro-2H-pyran-3-yloxy)-6-(hydroxymethyl)-tetrahydro-2H-pyran-3,4,5-triol] has an IC50 [1] of 0.16 mM and an IC50 [2] of 0.3 mM.

For `OC[C@@H]1O[C@H](O[C@@H]2[C@@H](O)[C@H](O)[C@@H](n3cc(CS[C@@H]4O[C@H](CO)[C@@H](O[C@@H]5O[C@H](CO)[C@H](O)[C@H](O)[C@H]5O)[C@H](O)[C@H]4O)nn3)O[C@H]2CO)[C@@H](O)[C@H](O)[C@@H]1O` [(2S,3R,4S,5R,6R)-2-((2R,3S,4R,5R,6S)-6-((1-((2S,3S,4S,5R,6S)-3,4-dihydroxy-6-(hydroxymethyl)-5-((2R,3S,4R,5S,6S)-3,4,5-trihydroxy-6-(hydroxymethyl)-tetrahydro-2H-pyran-2-yloxy)-tetrahydro-2H-pyran-2-yl)-1H-1,2,3-triazol-4-yl)methylthio)-4,5-dihydroxy-2-(hydroxymethyl)-tetrahydro-2H-pyran-3-yloxy)-6-(hydroxymethyl)-tetrahydro-2H-pyran-3,4,5-triol], the IC50 [1] was 0.16 mM and the IC50 [2] was 0.3 mM.

Molecule `COC(=O)/C=C/C[C@@H]1O[C@H](CO)[C@H](O)[C@H](O)[C@H]1O` [(E)-Methyl 4-(beta-D-galactopyranosyl)-but-2-enoate] has an IC50 [1] of 5 mM and an IC50 [2] of 5 mM.

With `OC[C@@H]1O[C@H](SCC#CC#CCS[C@@H]2O[C@H](CO)[C@H](O)[C@H](O)[C@H]2O)[C@@H](O)[C@@H](O)[C@@H]1O` [Dimeric galactoside] the IC50 [1] was > 5 mM and the IC50 [2] was 5 mM.

Work on `OC[C@H]1O[C@H](O)[C@H](O)[C@@H](O)[C@H]1O` [GALACTOSE] yielded an IC50 (Galectin-3) of 50 mM and an IC50 (Galectin-1) of 50 mM.
